From ChEMBL document CHEMBL5376013, “Design, synthesis and biological evaluation of novel morpholinopyrimidine-5-carbonitrile derivatives as dual PI3K/mTOR inhibitors” (RSC Med Chem, 2024)

How the values were obtained:
Assay type in all cases: functional
Conditions in all cases: read-out: GI
COLO 205 = test: Antitumor activity against human COLO 205 cells assessed as growth inhibition at 10 uM relative to control
Method in brief: (§1)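 After drug addition, plates were incubated 48 h at 37 °C under 5% CO2. Adherent cells were fixed with cold TCA (10% final, 60 min, 4 °C) and suspension cells with 16% final TCA. Staining used 0.4% SRB in 1% acetic acid, solubilized in 10 mM trizma, read at A515. Percent growth was calculated from time-zero, control and treated absorbances.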

NCI-H23 = test: Antitumor activity against human NCI-H23 cells assessed as growth inhibition at 10 uM relative to control; method in brief: as §1
SK-OV-3 = test: Antitumor activity against human SK-OV-3 cells assessed as growth inhibition at 10 uM relative to control
Method in brief: (§2)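 Drug exposure 48 h at 37 °C, 5% CO2. Adherent cells fixed with cold TCA (10% final), suspension cells with TCA (16% final). Stained with 0.4% SRB in 1% acetic acid, dissolved in 10 mM Tris, A515. Growth relative to time-zero and untreated control.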

SK-MEL-5 = test: Antitumor activity against human SK-MEL-5 cells assessed as growth inhibition at 10 uM relative to control; method in brief: as §2
NCI-H226 = test: Antitumor activity against human NCI-H226 cells assessed as growth inhibition at 10 uM relative to control; method in brief: as §1
SR = test: Antitumor activity against human SR cells assessed as growth inhibition at 10 uM relative to control; method in brief: as §2
SF-268 = test: Antitumor activity against human SF-268 cells assessed as growth inhibition at 10 uM relative to control; method in brief: as §1
NCI-H322M = test: Antitumor activity against human NCI-H322M cells assessed as growth inhibition at 10 uM relative to control; method in brief: as §1
OVCAR-4 = test: Antitumor activity against human OVCAR-4 cells assessed as growth inhibition at 10 uM relative to control; method in brief: as §1
UACC-62 = test: Antitumor activity against human UACC-62 cells assessed as growth inhibition at 10 uM relative to control; method in brief: as §2
U-251 = test: Antitumor activity against human U-251 cells assessed as growth inhibition at 10 uM relative to control; method in brief: as §2
SK-MEL-28 = test: Antitumor activity against human SK-MEL-28 cells assessed as growth inhibition at 10 uM relative to control; method in brief: as §2
KM12 = test: Antitumor activity against human KM12 cells assessed as growth inhibition at 10 uM relative to control; method in brief: as §1
SF-295 = test: Antitumor activity against human SF-295 cells assessed as growth inhibition at 10 uM relative to control; method in brief: as §1
T47D = test: Antitumor activity against human T47D cells assessed as growth inhibition at 10 uM relative to control; method in brief: as §2
MDA-MB-231 = test: Antitumor activity against human MDA-MB-231 cells assessed as growth inhibition at 10 uM relative to control; method in brief: as §1
HT-29 = test: Antitumor activity against human HT-29 cells assessed as growth inhibition at 10 uM relative to control; method in brief: as §1
SNB-19 = test: Antitumor activity against human SNB-19 cells assessed as growth inhibition at 10 uM relative to control; method in brief: as §2
UACC-257 = test: Antitumor activity against human UACC-257 cells assessed as growth inhibition at 10 uM relative to control; method in brief: as §2
A498 = test: Antitumor activity against human A498 cells assessed as growth inhibition at 10 uM relative to control; method in brief: as §1
RXF 393 = test: Antitumor activity against human RXF 393 cells assessed as growth inhibition at 10 uM relative to control; method in brief: as §1
HL-60 = test: Antitumor activity against human HL-60 cells assessed as growth inhibition at 10 uM relative to control; method in brief: as §1
HOP-62 = test: Antitumor activity against human HOP-62 cells assessed as growth inhibition at 10 uM relative to control; method in brief: as §1
SN12C = test: Antitumor activity against human SN12C cells assessed as growth inhibition at 10 uM relative to control; method in brief: as §2
HCC 2998 = test: Antitumor activity against human HCC 2998 cells assessed as growth inhibition at 10 uM relative to control; method in brief: as §1
MDA-MB-435 = test: Antitumor activity against human MDA-MB-435 cells assessed as growth inhibition at 10 uM relative to control; method in brief: as §1
Malme-3M = test: Antitumor activity against human Malme-3M cells assessed as growth inhibition at 10 uM relative to control; method in brief: as §1
EKVX = test: Antitumor activity against human EKVX cells assessed as growth inhibition at 10 uM relative to control; method in brief: as §1
UO-31 = test: Antitumor activity against human UO-31 cells assessed as growth inhibition at 10 uM relative to control; method in brief: as §2
NCI-H460 = test: Antitumor activity against human NCI-H460 cells assessed as growth inhibition at 10 uM relative to control; method in brief: as §1
NCI/ADR-RES = test: Antitumor activity against human NCI-ADR-RES cells assessed as growth inhibition at 10 uM relative to control; method in brief: as §1
NCI-H522 = test: Antitumor activity against human NCI-H522 cells assessed as growth inhibition at 10 uM relative to control; method in brief: as §1
786-0 = test: Antitumor activity against human 786-0 cells assessed as growth inhibition at 10 uM relative to control; method in brief: as §1
SW-620 = test: Antitumor activity against human SW-620 cells assessed as growth inhibition at 10 uM relative to control; method in brief: as §2
M14 = test: Antitumor activity against human M14 cells assessed as growth inhibition at 10 uM relative to control; method in brief: as §1
SF-539 = test: Antitumor activity against human SF-539 cells assessed as growth inhibition at 10 uM relative to control; method in brief: as §1
Hs-578T = test: Antitumor activity against human Hs-578T cells assessed as growth inhibition at 10 uM relative to control; method in brief: as §1
CAKI-1 = test: Antitumor activity against human CAKI-1 cells assessed as growth inhibition at 10 uM relative to control; method in brief: as §1
HOP-92 = test: Antitumor activity against human HOP-92 cells assessed as growth inhibition at 10 uM relative to control; method in brief: as §1
IGROV-1 = test: Antitumor activity against human IGROV-1 cells assessed as growth inhibition at 10 uM relative to control; method in brief: as §1
TK-10 = test: Antitumor activity against human TK-10 cells assessed as growth inhibition at 10 uM relative to control; method in brief: as §2
SNB-75 = test: Antitumor activity against human SNB-75 cells assessed as growth inhibition at 10 uM relative to control; method in brief: as §2
HCT-116 = test: Antitumor activity against human HCT-116 cells assessed as growth inhibition at 10 uM relative to control; method in brief: as §1
OVCAR-5 = test: Antitumor activity against human OVCAR-5 cells assessed as growth inhibition at 10 uM relative to control; method in brief: as §1
RPMI-8226 = test: Antitumor activity against human RPMI-8226 cells assessed as growth inhibition at 10 uM relative to control; method in brief: as §1
SK-MEL-2 = test: Antitumor activity against human SK-MEL-2 cells assessed as growth inhibition at 10 uM relative to control; method in brief: as §1

CSc1nc(-c2ccc(Cl)cc2)c(C#N)c(N2CCOCC2)n1
inhibition of growth at 10 µM (COLO 205): < 1% | inhibition of growth at 10 µM (NCI-H23): 10.8% | inhibition of growth at 10 µM (SK-OV-3): 11% | inhibition of growth at 10 µM (SK-MEL-5): < 1% | inhibition of growth at 10 µM (NCI-H226): 17.5% | inhibition of growth at 10 µM (SR): 22.7% | inhibition of growth at 10 µM (SF-268): 13.9% | inhibition of growth at 10 µM (NCI-H322M): < 1% | inhibition of growth at 10 µM (OVCAR-4): 18.2% | inhibition of growth at 10 µM (UACC-62): < 1% | inhibition of growth at 10 µM (U-251): < 1% | inhibition of growth at 10 µM (SK-MEL-28): < 1% | inhibition of growth at 10 µM (KM12): < 1% | inhibition of growth at 10 µM (SF-295): < 1% | inhibition of growth at 10 µM (T47D): 33% | inhibition of growth at 10 µM (MDA-MB-231): < 1% | inhibition of growth at 10 µM (HT-29): 15.3% | inhibition of growth at 10 µM (SNB-19): 20.1% | inhibition of growth at 10 µM (UACC-257): < 1% | inhibition of growth at 10 µM (A498): 54.3% | inhibition of growth at 10 µM (RXF 393): < 1% | inhibition of growth at 10 µM (HL-60): < 1% | inhibition of growth at 10 µM (HOP-62): 15.7% | inhibition of growth at 10 µM (SN12C): < 1% | inhibition of growth at 10 µM (HCC 2998): < 1% | inhibition of growth at 10 µM (MDA-MB-435): < 1% | inhibition of growth at 10 µM (Malme-3M): 11% | inhibition of growth at 10 µM (EKVX): 15.1% | inhibition of growth at 10 µM (UO-31): 27.1% | inhibition of growth at 10 µM (NCI-H460): < 1% | inhibition of growth at 10 µM (NCI/ADR-RES): 12% | inhibition of growth at 10 µM (NCI-H522): 30.2% | inhibition of growth at 10 µM (786-0): 11% | inhibition of growth at 10 µM (SW-620): < 1% | inhibition of growth at 10 µM (M14): < 1% | inhibition of growth at 10 µM (SF-539): < 1% | inhibition of growth at 10 µM (Hs-578T): < 1% | inhibition of growth at 10 µM (CAKI-1): 13.7% | inhibition of growth at 10 µM (HOP-92): 21.1% | inhibition of growth at 10 µM (IGROV-1): 11.8% | inhibition of growth at 10 µM (TK-10): < 1% | inhibition of growth at 10 µM (SNB-75): 47.8% | inhibition of growth at 10 µM (HCT-116): < 1% | inhibition of growth at 10 µM (OVCAR-5): < 1% | inhibition of growth at 10 µM (RPMI-8226): 17.9% | inhibition of growth at 10 µM (SK-MEL-2): < 1%
